From ChEMBL document CHEMBL5506013, “Mitochondria-Selective Dicationic Small-Molecule Ligand Targeting G-Quadruplex Structures for Human Colorectal Cancer Therapy” (J Med Chem, 2024)
Calls of active or inactive are those of the source. The rule behind the calls is not given here.

Assays:
DNA = assay: Binding affinity to HP19 DNA (non-G4 DNA) (unknown origin) assessed as dissociation constant measured upto 450 secs by surface plasmon resonance assay; format: nucleic-acid assay
Method in brief: (§1)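 Surface plasmon resonance in buffer at 25 °C. Four G4-mtDNAs (Mito 78, Mito 55, Mito 29, Mito 0.5-16) and the hairpin HP19 served as substrates. Kd was derived from the sensorgrams.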

HCT-116 [1] = assay: Downregulation of lamin B1 level in human HCT-116 cells measured after 72 hrs by immunofluorescence analysis; format: functional, cell-based; conditions: dose <= 4.0 µM
Method in brief: (§2)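 HCT116 cells treated with ligand at 0-4 uM for 72 h. Lamin B1 and Ki67 imaged by immunofluorescence (excitation 635 nm), or lamin B1 probed on Western blot with β-actin as loading control.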

Quadruplex DNA [2] = assay: Binding affinity to mito 78 G4 DNA (unknown origin) assessed as dissociation constant measured upto 450 secs by surface plasmon resonance assay; format: nucleic-acid assay
HCT-116 [3] = assay: Downregulation of COX3 protein level in human HCT-116 cells at upto 4 uM incubated for 48 hrs by Western blot analysis; format: functional, cell-based
HCT-116 [4] = assay: Antitumor activity against human HCT-116 cells xenografted in Balb/c nude mouse model assessed as inhibition of tumor cell proliferation at 5 mg/kg, iv administered every two days for 16 days by Ki67 staining based analysis; format: functional, organism-based; conditions: time 16.0 day
Method in brief: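 Tumours came from HCT116-xenografted male Balb/c nude mice given 5 mg/kg i.v. every two days, or PBS, for 16 days. Tumour tissue sections were stained by TUNEL for apoptosis and by Ki67 immunofluorescence for proliferation, then compared with the control group.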

Quadruplex DNA [5] = assay: Binding affinity to mito 0.5-16 G4 DNA (unknown origin) assessed as dissociation constant measured upto 450 secs by surface plasmon resonance assay; format: nucleic-acid assay; method in brief: as §1
[6] = Toxicity in BALB/c nude mouse assessed as change in lymphocyte count at 5 mg/kg, iv administered every two days for 16 days; format: organism-based; conditions: in vivo, 384 h, time 16 day
Method in brief: (§3)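 HCT116 xenograft-bearing male Balb/c nude mice (6/group) dosed iv at 5 mg/kg every two days or with PBS. Whole blood collected at sacrifice on day 16 for hematology parameters.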

[7] = Drug localization in human HCT-116 cells overexpressing eBFP tagged Pif1 by measuring red foci at 4 uM incubated for 1 hr by hoechst33342 staining based analysis; format: ADME, cell-based; conditions: hct-116, 1 h
Method in brief: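 HCT116 cells overexpressing eBFP-tagged Pif1 (excitation 405 nm), with an eBFP-only control. Cells incubated with ligand 4 uM (excitation 488 nm) for 1 h, then red foci imaged by confocal microscopy in 100 cells. Mean ± SEM, t test.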

HCT-116 [8] = assay: Downregulation of ND3 mRNA level in human HCT-116 cells at 0 to 4 uM measured after 48 hrs by qRT-PCR analysis; format: functional, cell-based; conditions: dose 0-4 µM
HCT-116 [9] = assay: Induction of DNA damage in human HCT-116 assessed as increase in gammaH2AX level at upto 4 uM incubated for 72 hrs by Western blot analysis; format: functional, cell-based
Method in brief: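 HCT116 cells treated with ligand at 0-4 uM for 72 h. Lysates immunoblotted for Lamin B1, p53, p21, p16, gamma-H2A.x, caspase-3 and cleaved caspase-3, with beta-actin as loading control.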

[10] = Drug localization in nucleus of human HCT-116 cells at 1 to 8 uM incubated for 1 hrs by hoechst33342 staining based live cell imaging analysis; format: ADME, subcellular; conditions: hct-116, 1 h, dose 1-8 µM
HCT-116 [11] = assay: Downregulation of mitochondrial respiratory chain complex III level in human HCT-116 cells at upto 4 uM measured after 48 hrs by Western blot analysis; format: functional, cell-based
Quadruplex DNA [12] = assay: Binding affinity to mito 55 G4 DNA (unknown origin) assessed as dissociation constant measured upto 150 secs by isothermal titration calorimetry assay; format: nucleic-acid assay
[13] = Drug localization in nucleus of human HCT-116 cells at 4 uM measured upto 12 hrs by hoechst33342 staining based live cell imaging analysis; format: ADME, subcellular; conditions: hct-116, 12 h
Quadruplex DNA [14] = assay: Binding affinity to Mito 78 G4 DNA (unknown origin) assessed as change in melting temperature at 5 uM by circular dichroism spectroscopic analysis; format: nucleic-acid assay
HCT-116 [15] = assay: Downregulation of CYTB protein level in human HCT-116 cells at upto 4 uM incubated for 48 hrs by Western blot analysis; format: functional, cell-based
[16] = Toxicity in BALB/c nude mouse assessed as change in white blood cell count at 5 mg/kg, iv administered every two days for 16 days; format: organism-based; conditions: in vivo, 384 h, time 16 day; method in brief: as §3
Quadruplex DNA [17] = assay: Binding affinity to mito 55 G4 DNA (unknown origin) assessed as increase in fluorescence intensity by fluorescence spectrophotometric analysis; format: nucleic-acid assay
Method in brief: (§4)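 Oligonucleotides were pre-annealed at 95 °C for 10 min, then cooled slowly. Ligand (5 uM) was mixed with 20 uM DNA in buffer. Emission was collected over 550–800 nm, and enhancement was taken at 650 nm as F/F0.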

Quadruplex DNA [18] = assay: Binding affinity to Mito 0.5-16 G4 DNA (unknown origin) assessed as increase in CD signal at 5 uM at 290 nM by circular dichroism spectroscopic analysis; format: nucleic-acid assay
HCT-116 [19] = assay: Induction of cell cycle arrest in human HCT-116 cells assessed as accumulation of cells at G0/G1 phase at 1 to 4 uM measured after 72 hrs by PI staining based flow cytometry analysis (reference value: 50.66%); format: functional; conditions: dose 1-4 µM
Method in brief: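 HCT116 cells treated at 0-4 uM for 72 h. Cell-cycle distribution measured by flow cytometry and G0/G1 percentage recorded.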

Quadruplex DNA [20] = assay: Binding affinity to mito 29 G4 DNA (unknown origin) assessed as increase in fluorescence intensity by fluorescence spectrophotometric analysis; format: nucleic-acid assay; method in brief: as §4
[21] = Drug localization in human HCT-116 cells overexpressing twinkle helicase by measuring red foci at 4 uM incubated for 1 hr by hoechst33342 staining based analysis; format: ADME, cell-based; conditions: hct-116, 1 h
HCT-116 [22] = assay: Downregulation of lamin B1 level in human HCT-116 cells measured after 72 hrs by Western blot analysis; format: functional, cell-based; conditions: dose <= 4.0 µM; method in brief: as §2
[23] = Drug localization in human HCT-116 cells transfected with Cy5-HP19 non G4 DNA at 4 uM incubated for 1 hr by hoechst33342 staining based analysis; format: ADME, cell-based; conditions: hct-116, 1 h
Method in brief: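 HCT116 cells transfected with Cy5-labelled DNA (excitation 635 nm) for 24 h. Ligand 4 uM added for 1 h, then Hoechst33342 1 uM for 30 min. Colocalization of ligand with Cy5 quantified by Pearson r from confocal images.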

HFF-1 = assay: Downregulation of ND5 mRNA level in human HFF-1 cells at 0 to 4 uM measured after 48 hrs by qRT-PCR analysis; format: functional, cell-based; conditions: dose 0-4 µM
Quadruplex DNA [24] = assay: Binding affinity to mito 29 G4 DNA (unknown origin) assessed as dissociation constant measured upto 450 secs by surface plasmon resonance assay; format: nucleic-acid assay; method in brief: as §1
[25] = Drug localization in human HCT-116 cells by measuring red foci at 4 uM incubated for 1 hr in presence of cyclosporin A by hoechst33342 staining based analysis; format: ADME, cell-based; conditions: hct-116, 1 h
Method in brief: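 Pretreatment of live HCT116 cells: FCCP 1 uM for 20 min, cyclosporin A 1 uM for 24 h, DMOG 100 uM for 24 h, or MitoPDS at several concentrations for 3 h (applied after dye loading). Cells loaded with ligand 4 uM (excitation 488 nm) for 1 h and Hoechst33342 1 uM for 30 min. Red foci counted by confocal imaging in 100 cells. Mean ± SEM, t test.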

Kd (DNA): > 2000 nM
Kd (Quadruplex DNA [2]): 40 nM
Kd (Quadruplex DNA [5]): 290 nM
Drug uptake [7]: Not Active
Drug uptake [10]: Not Active
Kd (Quadruplex DNA [12]): 60 nM
Drug uptake [13]: Not Active
ΔTm (Quadruplex DNA [14]): 11.3 °C
Activity (Quadruplex DNA [17]): Active
Activity (Quadruplex DNA [18]): Active
Activity (Quadruplex DNA [20]): Active
Drug uptake [21]: Active
Drug uptake [23]: Not Active
Kd (Quadruplex DNA [24]): 110 nM
Drug uptake [25]: Active
SMILES: C(=C\c1ccc2ccccc2[n+]1CCCCCCCC[n+]1c(/C=C/c2ccc(N3CCCCC3)cc2)ccc2ccccc21)/c1ccc(N2CCCCC2)cc1.[I-].[I-]
Activity (HCT-116 [1]): Dose-Dependent Effect
Activity (HCT-116 [3]): Active
Activity (HCT-116 [4]): Active
Activity [6]: Non-Toxic
Activity (HCT-116 [8]): Active
Activity (HCT-116 [9]): Active
Activity (HCT-116 [11]): Active
Activity (HCT-116 [15]): Active
Activity [16]: Non-Toxic
Activity (HCT-116 [19]): 66.01%
Activity (HCT-116 [22]): Dose-Dependent Effect
Activity (HFF-1): Active
